Molecular target: T1, Amine oxidase [flavin-containing] A (Bos taurus, UniProt P21398)
T1 sequence (P21398 whole entry): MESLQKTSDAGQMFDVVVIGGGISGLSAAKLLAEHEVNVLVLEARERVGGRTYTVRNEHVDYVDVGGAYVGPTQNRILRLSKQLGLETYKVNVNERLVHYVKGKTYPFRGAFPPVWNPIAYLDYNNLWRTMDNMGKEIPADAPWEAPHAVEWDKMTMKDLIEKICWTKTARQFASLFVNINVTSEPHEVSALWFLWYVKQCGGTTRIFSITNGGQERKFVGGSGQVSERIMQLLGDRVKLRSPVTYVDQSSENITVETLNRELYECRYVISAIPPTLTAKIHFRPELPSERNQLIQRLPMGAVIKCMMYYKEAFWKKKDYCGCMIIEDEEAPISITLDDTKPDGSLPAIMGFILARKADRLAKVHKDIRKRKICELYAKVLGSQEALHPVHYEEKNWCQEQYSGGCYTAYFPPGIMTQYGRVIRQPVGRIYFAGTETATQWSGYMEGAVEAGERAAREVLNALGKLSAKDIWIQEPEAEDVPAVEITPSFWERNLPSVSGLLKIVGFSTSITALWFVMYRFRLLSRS
Experiment: Inhibition of bovine brain mitochondrial Monoamine oxidase A (MAO-A) compared to toloxatone
How it was run: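 Bovine brain mitochondria were isolated by the Basford method. To isolate MAO-A, fractions were preincubated 30 min at 38 °C with 1 μM L-deprenyl. Inhibitors in DMSO were preincubated 30 min, then kynuramine substrate was added, with 30 min further incubation. Product was read fluorimetrically and Ki values derived.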

O=C1O[C@@H](CO)CN1n1cccc1
Ki: 270 nM
